Measured values from ChEMBL document CHEMBL3259520, “Structure-activity relationships studies of quinoxalinone derivatives as aldose reductase inhibitors” (Eur J Med Chem, 2014).
Values belong to the compound of their own block, whether it stands above or below them.

Columns and labels:
[1] = test system: Aldehyde reductase AKR1A1 (Rattus norvegicus); test: Inhibition of Wistar rat kidney aldehyde reductase-1 using D-glucuronate as substrate assessed as oxidation of NADPH at 10 uM preincubated for 10 mins followed by substrate addition measured for 4 mins by spectrophotometric analysis relative to control
[2] = target: Aldo-keto reductase family 1 member B1 (Rattus norvegicus, UniProt P07943); test: Inhibition of Wistar rat eye lens aldose reductase-2 using D-L glyceraldehyde as substrate assessed as oxidation of NADPH preincubated for 10 mins followed by substrate addition measured for 4 mins by spectrophotometric analysis
[3] = target: Aldo-keto reductase family 1 member B1 (Rattus norvegicus) (UniProt P07943); test: Inhibition of Wistar rat eye lens aldose reductase-2 using D-L glyceraldehyde as substrate assessed as oxidation of NADPH at 10 uM preincubated for 10 mins followed by substrate addition measured for 4 mins by spectrophotometric analysis relative to control
Method in brief: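 ALR2 was taken from Wistar rat lens homogenate. It was fractionated with ammonium sulfate (40% and 50% supernatants, then a 75% cut), dissolved in 0.05 M NaCl, dialyzed and stored at −20 °C. The 1 mL assay ran at 30 °C with 0.10 mM NADPH solution, 0.1 M sodium phosphate pH 6.2 and D,L-glyceraldehyde substrate. Compounds were in DMSO diluted with water, 10^-5 M final, with a substrate-free blank rate subtracted.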

Compound: O=C(O)Cn1c(=O)c(/C=C/c2ccccc2)nc2ccc(Cl)cc21
inhibition [1]: 35% | IC50 [2]: 3880 nM

Compound: COc1ccc(N2CCN(c3nc4ccccc4n(CC(=O)O)c3=O)CC2)cc1
inhibition [1]: 48% | IC50 [2]: 7530 nM

Compound: CC(C)(C)NC(=O)/C=C/c1nc2ccccc2n(Cc2ccc([N+](=O)[O-])cc2)c1=O
inhibition [3]: 36.2%

Compound: O=c1c(N2CCN(c3cnccn3)CC2)nc2ccccc2n1Cc1ccc([N+](=O)[O-])cc1
inhibition [3]: 24%

Compound: O=C(O)Cn1c(=O)c(/C=C/c2ccc(F)cc2)nc2cc(Cl)ccc21
inhibition [1]: 25% | IC50 [2]: 660 nM

Compound: O=C(O)Cn1c(=O)c(CCc2ccc(F)cc2)nc2ccccc21
inhibition [1]: 40% | IC50 [2]: 1140 nM

Compound: O=c1c(N2CCN(c3cccc(C(F)(F)F)c3)CC2)nc2ccccc2n1Cc1ccc([N+](=O)[O-])cc1
inhibition [3]: 42.9%

Compound: O=C(O)Cn1c(=O)c(CCc2ccccc2)nc2ccccc21
inhibition [1]: 22% | IC50 [2]: 143 nM

Compound: O=c1c(/C=C/c2ccccc2)nc2ccccc2n1Cc1ccc([N+](=O)[O-])cc1
inhibition [3]: 30%

Compound: O=C(O)Cn1c(=O)c(/C=C/c2ccccc2)nc2ccccc21
inhibition [1]: 32% | IC50 [2]: 820 nM

Compound: O=c1c(N2CCN(CCN3CCOCC3)CC2)nc2ccccc2n1Cc1ccc([N+](=O)[O-])cc1
inhibition [3]: 23%

Further lines, results first:

inhibition [3]: 26%
Compound: COc1ccc(N2CCN(c3nc4ccccc4n(Cc4ccc([N+](=O)[O-])cc4)c3=O)CC2)cc1

inhibition [3]: 32%
Compound: O=c1c(-c2csc3ccccc23)nc2ccccc2n1Cc1ccc([N+](=O)[O-])cc1

inhibition [1]: 25% | IC50 [2]: 362 nM
Compound: O=C(O)Cn1c(=O)c(/C=C/c2ccc(F)cc2)nc2cc([N+](=O)[O-])ccc21

inhibition [1]: 47% | IC50 [2]: 1430 nM
Compound: O=C(O)Cn1c(=O)c(/C=C/c2ccc(F)cc2)nc2ccccc21

inhibition [3]: 24%
Compound: O=c1c(/C=C/c2ccc(F)cc2)nc2ccccc2n1Cc1ccc([N+](=O)[O-])cc1

inhibition [1]: 41% | IC50 [2]: 283 nM
Compound: O=C(O)Cn1c(=O)c(Nc2ccc(F)cc2F)nc2cc([N+](=O)[O-])ccc21

inhibition [1]: 25% | IC50 [2]: 1860 nM
Compound: CC(C)(C)NC(=O)/C=C/c1nc2ccccc2n(CC(=O)O)c1=O
